Assay outcomes (PubChem)
XBP1 UPR activ: activators of adaptive arm of unfolded protein response (XBP1); activation, % at 20 µM; actives 0.33% (n = 330,000); CHO-XBP1 luciferase reporter, IRE1-XBP1 UPR activation, luminescence; percent of tunicamycin response, DMSO as zero; AID 463104;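 active means versus positive control, 20 µM dose yields 30% or more activation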;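 further: 100% = tunicamycin at 10 µg/mL and 0% = DMSO only wells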
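Test system: CHO-XBP1 luciferase reporter cells | Buffer or medium: Serum-containing F12 medium, 10% FBS | Schedule: 6 h compound exposure at 37 °C, 5% CO2 | Detection: Steady-Glo luciferase glow luminescence, 10 min after reagent addition | Read-out basis: Activation, % of tunicamycin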
CHOP UPR activ: activators of apoptotic arm of unfolded protein response (CHOP); AID 449763; CHO-CHOP luciferase reporter, UPR activation, luminescence; percent of tunicamycin response over DMSO baseline; activation, % at 10 µM; actives 0.34% (n = 330,000);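 active means at 10 µM dose, activation of 40% or more, normalized to positive control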;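 further: 100% = tunicamycin at 10 µg/mL and 0% = DMSO alone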
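measured by = luciferase luminescence | assay system = CHO-CHOP cells, stable luciferase reporter of PERK-eIF2a-CHOP signalling | amount = 500 reporter cells seeded per well | timing = 6 h compound exposure at 37 °C after overnight seeding | controls = positive tunicamycin 10 µg/mL, negative DMSO alone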
ABHD5 PLIN5 PPI: ABHD5-PLIN5 protein interaction inhibition. Q00G26+Q8WTS1. Split G. princeps luciferase complementation, luminescence, 4 h. inhibition, % at 4 µM. actives 0.78% (n = 360,000). AID 602281;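 active means inhibition above the mean inhibition across every tested compound plus 3 SD, cut at about 22% in these data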;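 further: 0% = DMSO only wells and the 100% control is not disclosed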
Target sequence (Q00G26 whole entry, looked up): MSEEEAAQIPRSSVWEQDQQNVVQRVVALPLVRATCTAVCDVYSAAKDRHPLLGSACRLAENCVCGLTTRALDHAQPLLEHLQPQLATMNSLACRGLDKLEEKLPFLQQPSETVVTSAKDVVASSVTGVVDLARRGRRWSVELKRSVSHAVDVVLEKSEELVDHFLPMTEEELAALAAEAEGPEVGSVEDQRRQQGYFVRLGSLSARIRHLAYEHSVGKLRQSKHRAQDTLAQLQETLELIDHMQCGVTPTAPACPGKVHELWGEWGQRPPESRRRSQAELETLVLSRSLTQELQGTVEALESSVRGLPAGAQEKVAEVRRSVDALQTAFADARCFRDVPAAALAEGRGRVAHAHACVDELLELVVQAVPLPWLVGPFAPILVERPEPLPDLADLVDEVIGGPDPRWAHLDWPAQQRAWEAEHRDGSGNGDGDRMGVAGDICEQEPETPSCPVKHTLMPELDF
Target sequence (Q8WTS1 whole entry, looked up): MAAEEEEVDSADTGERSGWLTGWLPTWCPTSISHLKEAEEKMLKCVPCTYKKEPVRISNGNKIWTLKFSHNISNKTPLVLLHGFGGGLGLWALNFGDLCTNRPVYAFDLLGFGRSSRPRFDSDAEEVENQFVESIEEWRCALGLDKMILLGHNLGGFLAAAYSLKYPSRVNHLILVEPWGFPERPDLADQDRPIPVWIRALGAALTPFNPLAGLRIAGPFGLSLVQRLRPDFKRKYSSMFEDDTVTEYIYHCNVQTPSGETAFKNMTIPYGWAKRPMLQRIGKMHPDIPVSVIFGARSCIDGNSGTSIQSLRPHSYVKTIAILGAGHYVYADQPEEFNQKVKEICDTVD
Mdm2 MdmX PPI: human Mdm2/MdmX binding inhibition; SaOS-2 split-luciferase Mdm2/MdmX complementation, luminescence; inhibition, % at 8 µM; actives 3% (n = 330,000); AID 485346;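 active means inhibition of at least 50% at 8 µM in the primary screen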
Exocytosis inh: lytic granule exocytosis inhibition. TALL-104 LAMP-1 surface exposure, flow cytometry; cells stimulated with thapsigargin and PMA. inhibition, % at 10 µM. actives 0.66% (n = 360,000). AID 651702;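 active means inhibition above about 55%, limit read from the data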
Mdm2-MdmX conf: human Mdm2/MdmX binding inhibition, confirmed; shares compounds with Mdm2 MdmX PPI; luminescent assay; inhibition, % at 8 µM; actives 55% (n = 10,000); in the data active means inhibition above about 40%
FLuc counter: counter-screen for Mdm2/MdmX inhibitors: full-length luciferase | shares compounds with Mdm2 MdmX PPI | SaOS-2 full-length luciferase counterscreen, luminescence | inhibition, % at 8 µM | actives 77% (n = 6,200);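 active means mean inhibition at 8 µM reaching about 37%, which flags the compound as non-specific, limit read from the data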;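 further: p53-null SaOS-2 cells with luciferase driven by a doxycycline-inducible promoter; compound on cells about two nights before reading with doxycycline added after day one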
* hit, by the source's call; / = no result given. This is a sample that favours compounds with a hit; in the whole collection about 4% have one here.

SMILES	XBP1 UPR activ	CHOP UPR activ	ABHD5 PLIN5 PPI	Mdm2 MdmX PPI	Exocytosis inh	Mdm2-MdmX conf	FLuc counter
C=CCn1c(SCC(=O)N2CCCC2)nc2scc(-c3cccs3)c2c1=O	2	0	-2	11	0	/	/
CCNC(=S)Nc1sc2c(c1C#N)CCC(C)C2 (stereo not given)	5	3	8	8	0	/	/
CC(C)(C)c1ccc(Cn2c(=N)n(CC(O)c3ccco3)c3ccccc32)cc1 (stereo not given)	3	-2	11	98*	1	84*	40*
CCOC(=O)C(C)Oc1cccc2c(=O)n(CC(=O)NCc3ccc4c(c3)OCO4)ccc12 (stereo not given)	7	-1	9	54*	6	59*	57*
CCCCn1c(-c2ccc(C(C)(C)C)cc2)nc2cc3[nH]c(=O)c(C(C)C)nc3cc21	7	0	1	64*	-5	26	/
N#C/C(=C\c1cn(CCOc2ccccc2F)c2ccccc12)C(=O)NCc1cccs1	7	0	6	54*	-6	21	/
Cc1cccc(N2CCN(Cc3cn(C)nc3-c3ccccc3F)CC2)n1	1	-1	0	55*	-4	70*	49*
Cc1cccc(NC(=O)CN2CCN(CC(=O)NCc3ccc(Cl)cc3Cl)CC2)c1C	-3	1	7	11	5	/	/
CC1(C)CC2CC(C)(CN2S(=O)(=O)c2ccc(C(=O)Nc3cc(S(=O)(=O)N4CCOCC4)ccc3Cl)cc2)C1 (stereo not given)	-1	-2	2	20	5	/	/
NC(=O)C1CCN(C(=O)COc2ccc(S(=O)(=O)NC3CCCC3)cc2)CC1	-3	2	-6	-3	0	/	/
O=C(C=Cc1ccco1)c1ccco1	/	/	16	/	30	/	/
CCc1c(C)nc2c(Br)cccc2c1SCCC#N	1	-4	1	6	-2	/	/
Cc1c(C(=O)OCCOC(C)C)[nH]c2c1C(=O)CC(c1ccco1)C2 (stereo not given)	14	-2	30*	64*	-4	48*	86*
C[C@@H](c1ccccc1)N1C[C@H]2CCCN2c2cc(Br)ccc2S1(=O)=O	-2	2	-10	54*	-4	42*	41*
COc1cc2c3nnc(-c4ccccc4)c-3cn(Cc3ccccc3F)c2cc1OC	10	1	/	84*	/	53*	40*
Cc1ccc(-n2cc(C(=O)c3ccc(N4CCN(C)CC4)cc3)nn2)cc1Cl	7	9	1	98*	-1	4	/
Cc1cc(N/N=C/c2ccccc2Cl)nc(NCc2ccccc2)n1	1	1	-12	72*	11	38	/
CCOC(=O)C1=C(c2ccccc2)NC(=O)NC1c1cc(Cl)c(O)c(OC)c1 (stereo not given)	-3	1	-3	-9	2	/	/
CC(CNS(=O)(=O)c1ccccc1)Sc1nncn1C (stereo not given)	-2	1	-2	-5	-1	/	/
Cc1[nH]c2ccccc2c1C(c1ccccn1)N1CCC(C)CC1 (stereo not given)	-5	4	-2	51*	10	0	/
Cc1ncc(CO)c(/C=N/Nc2ccc(C(F)(F)F)cn2)c1O	-4	-1	-11	75*	-2	72*	34
CCN1CCN(c2cc(C)c3cc(NC(=O)c4ccc(OC)c(OC)c4)ccc3n2)CC1	-6	3	-6	38	9	/	/
N#Cc1cc([N+](=O)[O-])ccc1Oc1cccc(/C=N/NC(=O)c2cccc(Cl)c2)c1	-1	-2	3	62*	1	22	/
Cc1ccc(-n2c(=O)c3ccc(C(=O)NCc4ccco4)cc3n(Cc3ccccc3C#N)c2=O)cc1	-3	-3	-3	29	4	/	/
O=C1NCCN(CC2CCN(CCC3CCCC3)CC2)C1=O	/	/	0	/	0	/	/
SMILES	XBP1 UPR activ	CHOP UPR activ	ABHD5 PLIN5 PPI	Mdm2 MdmX PPI	Exocytosis inh	Mdm2-MdmX conf	FLuc counter
Cc1ccc(NC(=O)CSc2nc3ccccc3c(=O)n2CCCC(=O)NCCCN2CCOCC2)cc1C	-2	-3	8	45	42	/	/
Cc1cc(NCCOCCO)n2ncc(-c3ccc(Cl)cc3)c2n1	11	15	16	61*	-3	54*	59*
Cc1c(Cl)cccc1NC(=O)CNC(=O)C1CC(=O)N(C2CCCC2)C1 (stereo not given)	-2	0	13	-13	12	/	/
COc1ccc(NC(=O)CN2CCc3ccccc3C2)cc1S(=O)(=O)N1CCOCC1	1	0	9	-8	-2	/	/
CCOc1ccc(NC(=O)C2CC(=O)N(C)C(=Nc3ccc4c(c3)OCO4)S2)cc1 (stereo not given)	0	-1	-7	9	-4	/	/
CCn1c(SCC(=O)NCCc2ccccc2)nc2c([nH]c3ccccc32)c1=O	-3	0	4	59*	2	32	/
O=C(NCC1CCN(Cc2cccc(Cl)c2)CC1)Nc1ccccc1Cl	-1	1	6	20	36	/	/
COc1ccc(C(CCNCc2ccc(OC(C)C)cc2)c2ccccc2OC)cc1 (stereo not given)	2	1	0	87*	29	31	82*
N#CC(c1ccc(Cl)nn1)c1ccc(Cl)cc1Cl (stereo not given)	-5	-4	-4	56*	8	18	/
Cn1nnc2c[n+](CC(=O)c3ccc4ccccc4c3)cc(Br)c21	4	29	3	65*	10	32	63*
O=S(=O)(NCCC1=CCCCC1)c1c(Cl)cccc1Cl	0	-1	7	5	4	/	/
COc1ccccc1NC(=O)CC1SC(=N)N(c2ccccc2)C1=O (stereo not given)	-3	2	-3	11	-4	/	/
CSc1cccc(NC(=O)NCc2cccc(CNC(=O)Nc3cccc(SC)c3)c2)c1	14	6	-2	56*	0	46*	67*
COc1ccc(/C=N/Nc2cc(N3CCCC3)nc(N3CCCC3)n2)cc1	-1	7	-21	77*	72*	20	/
COc1cc(NC(=S)N2CCN(C(c3ccccc3)c3ccccc3)CC2)cc(OC)c1	-3	0	-8	67*	4	29	/
CCN1CCN(c2cc(C(C)C)nc3c(-c4ccccc4)c(C)nn23)CC1	-3	3	4	55*	13	28	/
COc1ccc(CC(NC(C)=O)C(=O)NC2CCN(S(=O)(=O)c3ccc(NC(C)=O)cc3)CC2)c(OC)c1 (stereo not given)	1	1	1	14	-4	/	/
COc1cc(-c2nc3n(n2)C(c2ccncc2)C2=C(CCCC2=O)N3)cc(OC)c1OC (stereo not given)	1	1	-1	4	-2	/	/
